From ChEMBL document CHEMBL3098077, “Discovery of novel antitumor dibenzocyclooctatetraene derivatives and related biphenyls as potent inhibitors of NF-κB signaling pathway” (Bioorg Med Chem, 2014)
The source made the active and inactive calls. No cut-off for these calls is given here.

What was measured:
[1] = (§1) Inhibition of LPS-induced NF-kappaB activation in mouse RAW264.7 cells treated 30 mins before LPS challenge measured after 6 hrs by luciferase reporter gene assay; type: cell-based
Outline: (§2)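 RAW264.7 cells stably carrying an NF-κB-driven firefly luciferase reporter, seeded at 10^4 cells/well and attached overnight. Pretreated 30 min with compound, then stimulated with LPS 1 μg/mL for 6 h; cells lysed and luciferase activity measured. Compounds screened at 10 μM; those above 98% inhibition were tested at serial concentrations for IC50, alongside BAY 11-7082 as positive control.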

A549 = assay: Cytotoxicity against human A549 cells by SRB assay; type: functional
Outline: (§3)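 SRB growth assay; GI50 taken as molar concentration giving 50% tumor cell growth inhibition. Paclitaxel run as positive control. KBvin is a P-gp-expressing epidermoid carcinoma of the nasopharynx line.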

KB = assay: Cytotoxicity against human KB cells by SRB assay; type: functional; outline: as §3
[2] = Cytotoxicity against human KBVIN cells by SRB assay; type: functional; outline: as §3
DU-145 = assay: Cytotoxicity against human DU145 cells by SRB assay; type: functional; outline: as §3
RAW264.7 [3] = assay: Inhibition of NF-kappaB-mediated IkappaBalpha degradation in LPS-induced mouse RAW264.7 cells treated 30 mins before LPS challenge measured after 15 mins by Western blot analysis; type: cell-based
Outline: (§4)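 RAW264.7 cells in dishes, attached overnight, pretreated 30 min with compound (test compound at 2.5, 5, 10 μM; reference inhibitor at 20 μM), then given LPS 1 μg/mL for 15 min. Total protein in RIPA buffer with protease/phosphatase inhibitors, used for IκB-α; nuclear extract used for p65. Western blot: SDS-PAGE, PVDF, primary antibody overnight at 4 °C, peroxidase secondary 1 h at room temperature, chemiluminescence.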

RAW264.7 [4] = assay: as §1; type: cell-based; outline: as §2
RAW264.7 [5] = assay: Inhibition of LPS-induced NF-kappaB activation in mouse RAW264.7 cells at 10 uM treated 30 mins before LPS challenge measured after 6 hrs by luciferase reporter gene assay; type: cell-based; outline: as §2
[6] = target: Transcription factor p65 (Mus musculus) (UniProt Q04207); assay: Inhibition of LPS-induced NF-kappaB p65 translocation into nucleus in mouse RAW264.7 cells treated 30 mins before LPS challenge measured after 15 mins by Western blot analysis; type: cell-based; outline: as §4
Chain of Transcription factor p65 (Mus musculus) (Q04207 whole entry): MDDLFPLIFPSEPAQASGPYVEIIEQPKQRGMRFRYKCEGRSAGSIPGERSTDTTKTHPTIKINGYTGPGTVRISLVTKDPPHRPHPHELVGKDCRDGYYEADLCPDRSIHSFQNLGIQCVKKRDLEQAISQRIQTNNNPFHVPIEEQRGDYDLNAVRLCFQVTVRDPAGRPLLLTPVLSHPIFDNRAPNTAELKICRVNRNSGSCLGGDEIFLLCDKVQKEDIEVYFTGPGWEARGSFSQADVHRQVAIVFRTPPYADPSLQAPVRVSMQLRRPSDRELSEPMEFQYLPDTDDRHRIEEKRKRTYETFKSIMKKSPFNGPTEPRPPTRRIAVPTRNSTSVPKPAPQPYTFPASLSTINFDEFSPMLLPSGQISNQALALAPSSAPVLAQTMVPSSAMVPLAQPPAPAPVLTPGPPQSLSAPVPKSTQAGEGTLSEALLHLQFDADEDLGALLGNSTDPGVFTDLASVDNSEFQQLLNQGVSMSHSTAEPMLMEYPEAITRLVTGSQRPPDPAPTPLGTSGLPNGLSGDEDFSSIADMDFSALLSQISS

RAW264.7 [7] = assay: Antinflammatory activity in mouse RAW264.7 cells assessed as inhibition of LPS-induced nitric oxide production at 2.5 uM treated 30 mins before LPS challenge measured after 18 hrs by Griess assay; type: functional, cell-based
Outline: (§5)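 RAW264.7 cells seeded in dishes, attached overnight, pretreated 30 min with compound (test compound at 0.6, 1.25 and 2.5 μM; reference inhibitor at 20 μM), then stimulated with LPS 1 μg/mL for 18 h. Medium collected and centrifuged; supernatant nitrite reacted with Griess reagents I and II, absorbance read at 540 nm as measure of NO.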

RAW264.7 [8] = assay: Inhibition of LPS-induced NF-kappaB activation in mouse RAW264.7 cells at 20 uM treated 30 mins before LPS challenge measured after 6 hrs by luciferase reporter gene assay; type: cell-based
RAW264.7 [9] = assay: Antinflammatory activity in mouse RAW264.7 cells assessed as inhibition of LPS-induced nitric oxide production at 20 uM treated 30 mins before LPS challenge measured after 18 hrs by Griess assay; type: functional, cell-based; outline: as §5

What does the source list for `COc1cc(C=C(C#N)C#N)c(-c2c(C=C(C#N)C#N)cc(OC)c(OC)c2OC)cc1OC`?
IC50 [1]: 4.16 µM; GI50 (A549): 18 µM; GI50 (KB): 23.2 µM; GI50 [2]: 15.9 µM; GI50 (DU-145): 10.1 µM

Which results are given for `COc1cc(/C=C(\C)[N+](=O)[O-])c(-c2c(/C=C(\C)[N+](=O)[O-])cc(OC)c(OC)c2OC)cc1OC`?
IC50 [1]: 2.16 µM; GI50 (A549): 5.23 µM; GI50 (KB): 13.5 µM; GI50 [2]: 7.22 µM; GI50 (DU-145): 6.75 µM

With `CC(=O)O[C@H]1C(=O)[C@@]2(C)[C@H]([C@H](OC(=O)c3ccccc3)[C@]3(O)C[C@H](OC(=O)[C@H](O)[C@@H](NC(=O)c4ccccc4)c4ccccc4)C(C)=C1C3(C)C)[C@]1(OC(C)=O)CO[C@@H]1C[C@@H]2O` [PACLITAXEL] as the compound, how does the GI50 (A549) read?
Its GI50 is 0.0076 µM.

What about the GI50 (KB) of the same compound?
The GI50 was 0.008 µM.

And the GI50 [2]?
Its GI50 is 1.8 µM.

What about the GI50 (DU-145) of the same compound?
The GI50 was 0.006 µM.

For `COC(=O)c1cc(OC)c(OC)c(OC)c1-c1ccccc1C=C(C#N)C#N`, which GI50 (A549) is on record?
Its GI50 is 42 µM.

What about the GI50 (KB) of the same compound?
The GI50 was 36.2 µM.

And the GI50 [2]?
The GI50 was 20.6 µM.

What about the GI50 (DU-145) of the same compound?
Its GI50 is 21.9 µM.

With `CCOC(=O)/C(C#N)=C/c1ccccc1-c1c(C(=O)OC)cc(OC)c(OC)c1OC` as the compound, how does the GI50 (A549) read?
Its GI50 is greater than 40 µM.

And the GI50 (KB)?
Its GI50 is greater than 40 µM.

And the GI50 [2]?
Its GI50 is greater than 40 µM.

What about the GI50 (DU-145) of the same compound?
Its GI50 is greater than 40 µM.

For `COc1cc(/C=C/[N+](=O)[O-])c(-c2ccccc2/C=C/[N+](=O)[O-])c(OC)c1OC`, which IC50 [1] is on record?
The IC50 was 1.78 µM.

And the GI50 (A549)?
The GI50 was 3.07 µM.

What about the GI50 (KB) of the same compound?
The GI50 was 2.58 µM.

And the GI50 [2]?
Its GI50 is 4.6 µM.

What about the GI50 (DU-145) of the same compound?
The GI50 was 2.09 µM.

With `CCOC(=O)/C(C#N)=C/c1cc2c(cc1-c1c(/C=C(\C#N)C(=O)OCC)cc(OC)c(OC)c1OC)OCO2` as the compound, how does the GI50 (A549) read?
Its GI50 is greater than 22 µM.

What about the GI50 (KB) of the same compound?
Its GI50 is greater than 22 µM.

And the GI50 [2]?
The GI50 was greater than 22 µM.

And the GI50 (DU-145)?
Its GI50 is greater than 22 µM.

For `COc1c2c(cc(/C=C(\C)[N+](=O)[O-])c1-c1ccccc1/C=C(\C)[N+](=O)[O-])OCO2`, which IC50 [1] is on record?
Its IC50 is 1.61 µM.

What about the GI50 (A549) of the same compound?
Its GI50 is 4.02 µM.

And the GI50 (KB)?
The GI50 was 13.1 µM.

And the GI50 [2]?
The GI50 was 12.3 µM.

What about the GI50 (DU-145) of the same compound?
The GI50 was 5.02 µM.

Which results are given for `COc1cc2cc3c(=O)[nH]c(=O)c-3cc3cc4c(cc3c2c(OC)c1OC)OCO4`?
inhibition (RAW264.7 [3]): Dose-dependent effect; inhibition (RAW264.7 [4]): Dose-dependent effect; IC50 [1]: 0.52 µM; inhibition (RAW264.7 [5]): Active; inhibition [6]: Dose-dependent effect; GI50 (A549): 1.38 µM; GI50 (KB): 1.47 µM; GI50 [2]: 1.45 µM; GI50 (DU-145): 1.43 µM; inhibition (RAW264.7 [7]): Active

With `Cc1ccc(S(=O)(=O)/C=C/C#N)cc1` as the compound, how does the inhibition (RAW264.7 [8]) read?
The inhibition was “Active”.

What about the inhibition (RAW264.7 [9]) of the same compound?
The inhibition was “Active”.

What about the IC50 [1] of the same compound?
The IC50 was 1.72 µM.

For `CCOC(=O)/C(C#N)=C/c1ccccc1-c1c(/C=C(\C#N)C(=O)OCC)cc(OC)c(OC)c1OC`, which IC50 [1] is on record?
The IC50 was 3.02 µM.

And the GI50 (A549)?
Its GI50 is 7.02 µM.

What about the GI50 (KB) of the same compound?
The GI50 was 6.53 µM.

What about the GI50 [2] of the same compound?
The GI50 was 8.45 µM.

What about the GI50 (DU-145) of the same compound?
The GI50 was 8.08 µM.

Which GI50 (A549) does the source give for `COC(=O)C1=C/c2cc3c(cc2-c2c(cc(OC)c(OC)c2OC)/C=C\1C(=O)OC)OCO3` here?
Its GI50 is 14.5 µM.

What about the GI50 (KB) of the same compound?
Its GI50 is 14 µM.

What about the GI50 [2] of the same compound?
Its GI50 is 15.4 µM.

With `COc1cc2cc3c(=O)[nH]c(=O)c-3cc3ccccc3c2c(OC)c1OC` as the compound, how does the IC50 [1] read?
The IC50 was 1.02 µM.

And the GI50 (A549)?
The GI50 was 2.31 µM.

And the GI50 (KB)?
Its GI50 is 2.67 µM.

What about the GI50 [2] of the same compound?
Its GI50 is 2.07 µM.

What about the GI50 (DU-145) of the same compound?
Its GI50 is 2.34 µM.

Which IC50 [1] does the source give for `CCOC(=O)/C(C#N)=C/c1cc(OC)c(OC)cc1-c1c(/C=C(\C#N)C(=O)OCC)cc(OC)c(OC)c1OC` here?
The IC50 was 3.75 µM.

What about the GI50 (A549) of the same compound?
Its GI50 is 13.8 µM.

And the GI50 (KB)?
Its GI50 is greater than 36 µM.

And the GI50 [2]?
The GI50 was 15.1 µM.

What about the GI50 (DU-145) of the same compound?
Its GI50 is 13.1 µM.

What does the source list for `COc1cc(C=C(C#N)C#N)c(-c2ccccc2C=C(C#N)C#N)c(OC)c1OC`?
GI50 (A549): > 40 µM; GI50 (KB): > 40 µM; GI50 [2]: > 40 µM; GI50 (DU-145): > 40 µM

Which results are given for `COc1cc2c(c(OC)c1OC)-c1cc3c(cc1/C=C(C(=O)O)\C(C(=O)O)=C/2)OCO3`?
GI50 (A549): > 20 µM; GI50 (KB): > 20 µM; GI50 [2]: > 20 µM; GI50 (DU-145): > 20 µM

Which GI50 (A549) does the source give for `COc1cc(C=C(C#N)C#N)c(-c2cc3c(cc2C=C(C#N)C#N)OCO3)c(OC)c1OC` here?
Its GI50 is greater than 40 µM.

What about the GI50 (KB) of the same compound?
Its GI50 is greater than 40 µM.

And the GI50 [2]?
The GI50 was greater than 40 µM.

And the GI50 (DU-145)?
Its GI50 is 19.7 µM.

With `COc1cc2cc3c(=O)[nH]c(=O)c-3cc3cc(OC)c(OC)c(OC)c3c2cc1OC` as the compound, how does the IC50 [1] read?
Its IC50 is 0.52 µM.

And the GI50 (A549)?
The GI50 was 10.1 µM.

And the GI50 (KB)?
The GI50 was 10.1 µM.

What about the GI50 [2] of the same compound?
Its GI50 is 10.8 µM.

And the GI50 (DU-145)?
The GI50 was 11.3 µM.

Which GI50 (A549) does the source give for `COC(=O)C1=C/c2cc(OC)c(OC)cc2-c2c(cc(OC)c(OC)c2OC)/C=C\1C(=O)OC` here?
Its GI50 is greater than 20 µM.

And the GI50 (KB)?
Its GI50 is greater than 20 µM.

What about the GI50 [2] of the same compound?
Its GI50 is greater than 20 µM.

What about the inhibition (DU-145) of the same compound?
Its inhibition is “inactive”.

Which results are given for `COc1cc(/C=C/[N+](=O)[O-])c(-c2cc3c(cc2/C=C/[N+](=O)[O-])OCO3)c(OC)c1OC`?
IC50 [1]: 1.72 µM; GI50 (A549): 8.95 µM; GI50 (KB): 5.49 µM; GI50 [2]: 8.6 µM; GI50 (DU-145): 9.09 µM

Which IC50 [1] does the source give for `COc1cc(/C=C(/C)[N+](=O)[O-])c(-c2ccccc2/C=C(/C)[N+](=O)[O-])c(OC)c1OC` here?
The IC50 was 0.75 µM.

With `COC(=O)c1cc(OC)c(OC)c(OC)c1-c1ccccc1/C=C(\C)[N+](=O)[O-]` as the compound, how does the IC50 [1] read?
Its IC50 is 1.61 µM.

And the GI50 (A549)?
The GI50 was 6.2 µM.

What about the GI50 (KB) of the same compound?
The GI50 was 6.95 µM.

And the GI50 [2]?
Its GI50 is 6.17 µM.

What about the GI50 (DU-145) of the same compound?
The GI50 was 6.56 µM.

For `COc1cc(/C=C(\C)[N+](=O)[O-])c(-c2ccccc2/C=C(\C)[N+](=O)[O-])c2c1OCO2`, which IC50 [1] is on record?
Its IC50 is 0.81 µM.

And the GI50 (A549)?
The GI50 was 13.9 µM.

What about the GI50 (KB) of the same compound?
The GI50 was 18 µM.

What about the GI50 [2] of the same compound?
Its GI50 is 18.7 µM.

What about the GI50 (DU-145) of the same compound?
Its GI50 is 19.8 µM.

Which IC50 [1] does the source give for `COc1cc(/C=C(\C)[N+](=O)[O-])c(-c2cc3c(cc2/C=C(\C)[N+](=O)[O-])OCO3)c(OC)c1OC` here?
Its IC50 is 0.9 µM.

And the GI50 (A549)?
The GI50 was 0.87 µM.

What about the GI50 (KB) of the same compound?
Its GI50 is 0.72 µM.

What about the GI50 [2] of the same compound?
The GI50 was 1.27 µM.

And the GI50 (DU-145)?
Its GI50 is 1.51 µM.
